Experimental data from paper PMC11754507 (Ophthalmology Science, 2024).

Tests used:
[1] = format: in vivo, human; settings: intravitreal
Outline: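 Serum levels pooled from 4 clinical studies in adults with GA or nAMD, after single intravitreal 4, 10 or 20 mg or 15 mg monthly or every other month. LLOQ 0.10 μg/mL; BLQ samples (>20%) handled by M3 method. Vitreous dose compartment, first-order absorption into one serum compartment, first-order elimination; stepwise covariates (forward α=0.05, backward α=0.001); half-lives are median empirical Bayes estimates.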

[2] = system: systemic C3 activation (classical pathway); settings: serum concentration threshold for inhibition of systemic C3 activation; cited from earlier work
[3] = system: systemic C3 activation (alternative pathway); settings: serum concentration threshold for inhibition of systemic C3 activation; cited from earlier work
[4] = median empirical Bayes estimated

## pegcetacoplan
[1]; apparent volume of the central serum compartment, 261 patients with GA or nAMD
  VC/F, Transformed Estimate: 1.83 L
[1]
  half-life based on the slowest rate process: approximately 2 weeks
[1]; [4]
  absorption half-life (vitreous-to-serum): 13.1 days
  elimination half-life (serum): 4.51 days
[1]; vitreous-to-serum absorption rate constant, 261 patients with GA or nAMD
  KA, Transformed Estimate: 0.0528 day⁻¹
[2]
  EC50, classical pathway: 5.90 µg/mL
[3]
  half-maximal effective concentration [EC50], alternative pathway: 2.77 µg/mL
